Assay results pooled from the literature.
Compare with care: the assays were run in different laboratories.
PIK3CA E545K: Phosphatidylinositol 4,5-bisphosphate 3-kinase catalytic subunit alpha isoform (PIK3CA, Homo sapiens, UniProt P42336, E545K)
PIK3CA M1043I: Phosphatidylinositol 4,5-bisphosphate 3-kinase catalytic subunit alpha isoform (PIK3CA, Homo sapiens, UniProt P42336, M1043I)
PIK3CA H1047Y: Phosphatidylinositol 4,5-bisphosphate 3-kinase catalytic subunit alpha isoform (PIK3CA, Homo sapiens, UniProt P42336, H1047Y)
PIK3CA E545A: Phosphatidylinositol 4,5-bisphosphate 3-kinase catalytic subunit alpha isoform (PIK3CA, Homo sapiens, UniProt P42336, E545A)
PIK3CA Q546K: Phosphatidylinositol 4,5-bisphosphate 3-kinase catalytic subunit alpha isoform (PIK3CA, Homo sapiens, UniProt P42336, Q546K)
PIK3CA H1047L: Phosphatidylinositol 4,5-bisphosphate 3-kinase catalytic subunit alpha isoform (PIK3CA, Homo sapiens, UniProt P42336, H1047L)
PIK3CA: Phosphatidylinositol 4,5-bisphosphate 3-kinase catalytic subunit alpha isoform (PIK3CA, Homo sapiens, UniProt P42336)
PIK3CA C420R: Phosphatidylinositol 4,5-bisphosphate 3-kinase catalytic subunit alpha isoform (PIK3CA, Homo sapiens, UniProt P42336, C420R)
PIK3CA I800L: Phosphatidylinositol 4,5-bisphosphate 3-kinase catalytic subunit alpha isoform (PIK3CA, Homo sapiens, UniProt P42336, I800L)

COc1cc(-c2cn(C3CCc4c(F)cccc4N(CC(F)(F)F)C3=O)nn2)ccc1-n1cnc(C)c1 (stereo not shown) — remaining binding (PIK3CA E545K; cell-free assay, competition with immobilised ligand; 1 µM): 70%
COc1cnc(Nc2cccc(S(N)(=O)=O)c2)nc1N1CCN(c2ccccc2)CC1 — remaining binding (PIK3CA M1043I; binding, competition with immobilised ligand; 1 µM): 79%
NS(=O)(=O)c1cc(NC(=O)C2(c3ccccc3Cl)CC2)ccc1Oc1cccc(Cl)c1 — remaining binding (PIK3CA H1047Y; cell-free assay, competition with immobilised ligand; 1 µM): 76%
CCN1CCN(Cc2ccc(C(=O)Nc3ccc(C)c(Oc4ccc5c(c4)CC(=O)N5)c3)cc2C(F)(F)F)CC1 — remaining binding (PIK3CA H1047Y; binding, competition with immobilised ligand; 1 µM): 100%
Cc1cnc(Nc2ccc(C(=O)N3CCC(N4CCCC4)CC3)cc2)nc1-c1cc2ccccc2s1 — remaining binding (PIK3CA E545A; binding, competition with immobilised ligand; 1 µM): 77%
CN(C)CC#Cc1ccc(OCCCc2sc(N3CCc4cccc(C(=O)Nc5nc6ccccc6s5)c4C3)nc2C(=O)O)c(F)c1 — remaining binding (PIK3CA Q546K; cell-free assay, competition with immobilised ligand; 1 µM): 79%
Nc1ncc2c(n1)-c1c([nH]c3ccc(C#CC4CC4)cc13)CCCC2 — remaining binding (PIK3CA Q546K; binding, competition with immobilised ligand; 1 µM): 98%
C=CC(=O)N1CCC(C(=O)NCC(=O)N2CCN(c3nc(-c4cnc(N)nc4C(F)F)nc(N4CCOCC4)n3)CC2)CC1 — remaining binding (PIK3CA H1047L; binding, competition with immobilised ligand; 1 µM): 0.45%
CNC(=O)[C@@H]1CC[C@@H](n2c(-c3ccc4cnccc4c3)nc3ccc(C(=O)NCc4cccc(C(N)=O)c4)cc32)C1 — remaining binding (PIK3CA E545A; binding, competition with immobilised ligand; 1 µM): 89%
C[C@@H]1CCN(c2nccc(-c3cnn4ncccc34)n2)C1 — remaining binding (PIK3CA Q546K; binding; 1 µM): 79%
O=C(c1ccc(Nc2ncc(Cl)c(-c3cc4ccccc4s3)n2)cc1)N1CCC(N2CCCC2)CC1 — remaining binding (PIK3CA Q546K; binding, competition with immobilised ligand; 1 µM): 90%
CO[C@@H](C)c1c(Nc2ccc([C@H](N(C)C(=O)C3CCS(=O)(=O)CC3)C(F)(F)F)cc2)cnc2cc(Cl)nn12 — remaining binding (PIK3CA E545K; binding, competition with immobilised ligand; 1 µM): 48%
C[C@@H](c1ccc(-n2cnc3c(N)ncnc32)cc1)N1CCc2nn(C)c(Cc3ccccc3)c2C1=O — remaining binding (PIK3CA Q546K; binding, competition with immobilised ligand; 0.1 µM): 77%
CN1CCN(c2ccc(Nc3nccc(-c4cccc([N+](=O)[O-])c4)n3)cc2C(F)(F)F)CC1 — remaining binding (PIK3CA E545A; binding; 10 µM): 58%
F[C@@H]1CCN(c2nccc(-c3cnn4ncccc34)n2)C1 — remaining binding (PIK3CA E545K; binding; 1 µM): 100%
O=C(NCC1CCOCC1)c1n[nH]cc1NC(=O)c1c(F)cccc1F — remaining binding (PIK3CA E545K; binding, competition with immobilised ligand; 1 µM): 75%
COc1ncc2cc3ccccc3nc2c1C#N — remaining binding (PIK3CA E545A; cell-free assay, competition with immobilised ligand; 5 µM): 99%
CCN(CC)Cc1cc(Nc2ccnc3cc(Cl)ccc23)ccc1O — remaining binding (PIK3CA; cell-free assay, competition with immobilised ligand; 10 µM): 93%
c1cncc(-c2cccc(Nc3nccc(NC4CCCCC4)n3)c2)c1 — remaining binding (PIK3CA C420R; binding, competition with immobilised ligand; 10 µM): 73%
O=C(NCCCN1CCOCC1)c1ccc(Nc2ncc(Cl)c(-c3ccc(Cl)s3)n2)cc1 — remaining binding (PIK3CA H1047Y; binding, competition with immobilised ligand; 1 µM): 95%
Nc1cnc(N2CCc3cc(S(=O)(=O)Nc4c(F)cc(Cl)cc4F)cc(N4CCCC4=O)c32)nc1 — remaining binding (PIK3CA; cell-free assay, competition with immobilised ligand; 1 µM): 76%
O=C(NCCCN1CCOCC1)c1ccc(Nc2nccc(-c3cc4ccccc4s3)n2)cc1 — remaining binding (PIK3CA H1047Y; binding, competition with immobilised ligand; 1 µM): 73%
COc1cnc(Nc2cccc(S(N)(=O)=O)c2)nc1N1CCN(c2ccccc2)C(=O)C1 — remaining binding (PIK3CA E545K; binding, competition with immobilised ligand; 1 µM): 65%
N[C@@H]1CCN(c2nccc(-c3cnn4ncccc34)n2)C1 — remaining binding (PIK3CA I800L; binding; 1 µM): 71%
CCS(=O)(=O)c1cc2cc(C[C@](O)(CC(C)(C)c3ccc(F)cc3C(N)=O)C(F)(F)F)[nH]c2cn1 — remaining binding (PIK3CA I800L; cell-free assay, competition with immobilised ligand; 1 µM): 73%
CC1CCCN1c1nccc(-c2cnn3ncccc23)n1 (stereo not shown) — remaining binding (PIK3CA C420R; binding; 1 µM): 72%
CN1CCN(c2ccc(Nc3nccc(-c4ccccc4)n3)cc2C(F)(F)F)CC1 — remaining binding (PIK3CA Q546K; binding; 10 µM): 68%
CN(C)c1ncc(F)c(-c2cnn3ncccc23)n1 — remaining binding (Phosphatidylinositol 4,5-bisphosphate 3-kinase catalytic subunit alpha isoform (PIK3CA, Homo sapiens, UniProt P42336, E542K); binding; 1 µM): 69%
CSc1cccnc1N1CCN(Cc2nc3ccccc3[nH]2)CC1 — remaining binding (PIK3CA H1047L; cell-free assay, competition with immobilised ligand; 1 µM): 87%
O=C(c1ccc(Nc2ncc(Cl)c(-c3ccc(Cl)s3)n2)cc1)N1CCC(N2CCCC2)CC1 — remaining binding (PIK3CA M1043I; binding, competition with immobilised ligand; 1 µM): 100%
CNCc1ccccc1-c1csc([C@H](C)Nc2nc(C)nc3cc(OC)c(OC)cc23)c1 — remaining binding (PIK3CA M1043I; cell-free assay, competition with immobilised ligand; 1 µM): 100%
O=C(c1ccc(Nc2nccc(-c3cc4ccccc4s3)n2)cc1)N1CCC(N2CCCC2)CC1 — remaining binding (PIK3CA I800L; binding, competition with immobilised ligand; 1 µM): 100%
CN(CCCC(F)(F)F)c1nccc(-c2cnn3ncccc23)n1 — remaining binding (PIK3CA H1047Y; binding; 1 µM): 100%
O=C(Nc1c[nH]nc1C(=O)NC1CCNCC1)c1cc(F)cc(F)c1 — remaining binding (PIK3CA H1047Y; binding, competition with immobilised ligand; 1 µM): 100%
